Four molecules from ChEMBL document CHEMBL1157556, “Synthesis and biological screening of a combinatorial library of beta-chlorovinyl chalcones as anticancer, anti-inflammatory and antimicrobial agents” (Bioorg Med Chem, 2010) can be followed below.

In brackets after ≈: the same amount, converted by molar mass.

Usually MIC stands for the least concentration at which growth counts as inhibited. Low readings indicate greater potency, high ones weaker potency. In general, inhibition refers to how much of the control response was suppressed.

The test system of data set [1] is Klebsiella pneumoniae. Description: Antibacterial activity against Klebsiella pneumoniae NCIM 2957 at 50 ug/ml after 24 hrs agar diffusion method. Type of data set: functional. To be noted: NCIM 2957, 24 h, read-out: IZ. The procedure, abridged: (§1)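 Agar well diffusion on Mueller Hinton agar seeded with 0.1 mL of a 10⁵ cfu/mL suspension in 0.85% saline. Compounds dissolved in DMSO, final concentrations 25–250 µg/mL, 0.1 mL loaded per 6 mm well. DMSO (1%) control; tetracycline (10 µg/mL) reference. Duplicate plates incubated 24 h at 37 °C. Inhibition zone read in mm. MIC taken as lowest concentration giving complete growth inhibition.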
Background: In agar diffusion tests the substance spreads into inoculated agar from a disc or well.

For data set [2], the system named is Proteus vulgaris. In words: Antibacterial activity against Proteus vulgaris MTCC 1771 at 50 ug/ml after 24 hrs agar diffusion method. The note with it: MTCC 1771, 24 h, read-out: IZ. Type of data set: functional. Summed up: as §1
For data set [3], the system named is ACHN. In words: Anticancer activity against human ACHN cells at 10 uM after 48 hrs by propidium iodide fluorescence assay. The data set is classed as functional. The procedure, abridged: (§2)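 Propidium iodide DNA-fluorescence assay. Seeding 3000–7500 cells/well, 24 h recovery at 37 °C in 5% CO₂. Compounds in 0.1% DMSO added to triplicate wells at 10 µM. Flavopiridol 700 nM and gemcitabine 500 nM as reference inhibitors. Plates frozen at −80 °C for 24 h, thawed to room temperature, fluorescence read at excitation 530 nm and emission 620 nm. Percent cytotoxicity calculated.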

Data set [4] relates to Proteus vulgaris. In words: Antibacterial activity against Proteus vulgaris MTCC 1771 after 24 hrs. Type of data set: functional. The note with it: MTCC 1771, 24 h. The procedure, abridged: as §1
For data set [5], the system named is THP-1. In words: Cytotoxicity against human THP1 cells assessed as CCK8 release at 10 uM after 24 hrs by ELISA. Type of data set: cell-based. The note with it: thp-1, 24 h. The procedure, abridged:
(§3)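 Same THP-1 cytokine-assay cells, with compounds in 0.5% DMSO and LPS stimulation, were scored in parallel for cytotoxicity by CCK-8.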
(In an ELISA, binding on a coated surface is turned into a signal by an enzyme label.)

The subject of data set [6] is Trichoderma viride. Description: Antifungal activity against Trichoderma viride MTCC 167 at 100 ug/ml after 48 hrs agar diffusion method. Type of data set: functional. The note with it: MTCC 167, 48 h, read-out: IZ. The procedure, abridged:
(§4)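 Fungal spore suspensions in sterile distilled water adjusted to 10⁶ cfu/mL; 0.1 mL spread on Sabouraud dextrose agar. Wells of 6 mm filled with 0.1 mL compound dilution in DMSO. DMSO (1%) control; nystatin (30 µg/mL) reference. Duplicate plates incubated at 28 °C for 48 h. Activity read as inhibition zone diameter in mm.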

For data set [7], the system named is Staphylococcus aureus. Description: Antibacterial activity against Staphylococcus aureus MTCC 96 after 24 hrs. The data set is classed as functional. To be noted: MTCC 96, 24 h. The procedure, abridged:
as §1

In data set [8] the test system is Calu-1. Description: Anticancer activity against human Calu1 cells at 10 uM after 48 hrs by propidium iodide fluorescence assay. The data set is classed as functional. Summed up: as §2
Data set [9] has as its system Candida albicans. In words: Antifungal activity against Candida albicans MTCC 227 at 100 ug/ml after 48 hrs agar diffusion method. Type of data set: functional. To be noted: MTCC 227, 48 h, read-out: IZ. Summed up: as §4
Data set [10] concerns THP-1. In words: Antiinflammatory activity in human THP1 cells assessed as inhibition of LPS-induced TNFalpha release at 10 uM after 24 hrs by ELISA. The data set is classed as functional. The note with it: THP-1, 24 h. Summed up: (§5)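 THP-1 cells grown in RPMI 1640 with 10% FBS, penicillin and streptomycin, then PMA-differentiated. Compounds in 0.5% DMSO preincubated 30 min at 37 °C before LPS (E. coli 0127:B8) stimulation. TNF-α and IL-6 release measured by kit per the manufacturer (BD Biosciences). Percent inhibition calculated relative to control. Dexamethasone 1 µM as reference.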

In data set [11] the test system is THP-1. In words: Antiinflammatory activity in human THP1 cells assessed as inhibition of LPS-induced IL6 release at 10 uM after 24 hrs by ELISA. Type of data set: functional. To be noted: THP-1, 24 h. The procedure, abridged: as §5
In data set [12] the test system is Bacillus subtilis. In words: Antibacterial activity against Bacillus subtilis MTCC 1789 after 24 hrs. The data set is classed as functional. To be noted: MTCC 1789, 24 h. The procedure, abridged:
as §1

The subject of data set [13] is Escherichia coli. In words: Antibacterial activity against Escherichia coli MTCC 1650 after 24 hrs. Type of data set: functional. The note with it: MTCC 1650, 24 h. Summed up:
as §1

For data set [14], the system named is Aspergillus niger. In words: Antifungal activity against Aspergillus niger MTCC 1781 at 100 ug/ml after 48 hrs agar diffusion method. The data set is classed as functional. To be noted: MTCC 1781, 48 h, read-out: IZ. Summed up:
as §4

Data set [15] relates to HCT-116. Description: Anticancer activity against human HCT116 cells at 10 uM after 48 hrs by propidium iodide fluorescence assay. The data set is classed as functional. Summed up: as §2
Data set [16] has as its system Staphylococcus aureus. In words: Antibacterial activity against Staphylococcus aureus MTCC 96 at 50 ug/ml after 24 hrs agar diffusion method. The data set is classed as functional. To be noted: MTCC 96, 24 h, read-out: IZ. The procedure, abridged:
as §1

Data set [17] has as its system NCI-H460. Description: Anticancer activity against human H460 cells at 10 uM after 48 hrs by propidium iodide fluorescence assay. Type of data set: functional. Summed up: as §2
Data set [18] has as its system Aspergillus flavus. In words: Antifungal activity against Aspergillus flavus MTCC 2501 at 100 ug/ml after 48 hrs agar diffusion method. The note with it: MTCC 2501, 48 h, read-out: IZ. Type of data set: functional. Summed up: as §4
Data set [19] has as its system Bacillus subtilis. In words: Antibacterial activity against Bacillus subtilis MTCC 1789 at 50 ug/ml after 24 hrs agar diffusion method. Type of data set: functional. To be noted: MTCC 1789, 24 h, read-out: IZ. Summed up:
as §1

Data set [20] relates to PANC-1. In words: Anticancer activity against human PANC1 cells at 10 uM after 48 hrs by propidium iodide fluorescence assay. The data set is classed as functional. Summed up: as §2
For data set [21], the system named is Klebsiella pneumoniae. Description: Antibacterial activity against Klebsiella pneumoniae NCIM 2957 after 24 hrs. The data set is classed as functional. To be noted: NCIM 2957, 24 h. The procedure, abridged: as §1
Data set [22] relates to Escherichia coli. In words: Antibacterial activity against Escherichia coli MTCC 1650 at 50 ug/ml after 24 hrs agar diffusion method. Type of data set: functional. To be noted: MTCC 1650, 24 h, read-out: IZ. The procedure, abridged:
as §1

Data set [23] deals with Penicillium chrysogenum. In words: Antifungal activity against Penicillium chrysogenum MTCC 1996 at 100 ug/ml after 48 hrs agar diffusion method. The data set is classed as functional. The note with it: MTCC 1996, 48 h, read-out: IZ. Summed up:
as §4

In data set [24] the test system is THP-1. Description: Antiinflammatory activity in human THP1 cells assessed as inhibition of LPS-induced TNFalpha release at 1 uM after 24 hrs by ELISA. The data set is classed as functional. The note with it: THP-1, 24 h. The procedure, abridged: as §5
Data set [25] relates to THP-1. Description: Antiinflammatory activity in human THP1 cells assessed as inhibition of LPS-induced IL6 release at 1 uM after 24 hrs by ELISA. Type of data set: functional. The note with it: THP-1, 24 h. The procedure, abridged: as §5
In data set [26] the test system is THP-1. Description: Cytotoxicity against human THP1 cells assessed as CCK8 release at 1 uM after 24 hrs by ELISA. Type of data set: cell-based. To be noted: thp-1, 24 h. The procedure, abridged:
as §3

The test system of data set [27] is HCT-116. Description: Anticancer activity against human HCT116 cells at 700 nM after 48 hrs by propidium iodide fluorescence assay. The data set is classed as functional. Summed up: as §2
Data set [28] relates to PANC-1. In words: Anticancer activity against human PANC1 cells at 700 nM after 48 hrs by propidium iodide fluorescence assay. The data set is classed as functional. Summed up:
as §2

Data set [29] concerns Calu-1. Description: Anticancer activity against human Calu1 cells at 700 nM after 48 hrs by propidium iodide fluorescence assay. Type of data set: functional. The procedure, abridged:
as §2

The subject of data set [30] is ACHN. Description: Anticancer activity against human ACHN cells at 700 nM after 48 hrs by propidium iodide fluorescence assay. The data set is classed as functional. The procedure, abridged: as §2
The test system of data set [31] is NCI-H460. In words: Anticancer activity against human H460 cells at 700 nM after 48 hrs by propidium iodide fluorescence assay. The data set is classed as functional. The procedure, abridged: as §2

Regarding `COc1ccc(C(=O)/C=C/C=C(\Cl)c2ccc(F)cc2)cc1`, the zone of inhibition at 50 µg/mL in [1] was determined as 15 mm; in data set [2], 16 mm; in [16], 16 mm; in data set [19] it was 15 mm; in data set [22] it was 11 mm. For the same molecule, the Activity in [3] amounted to 17%; in [5], 2%; in data set [8], 0%; in data set [15], 0%; in data set [17], 14%; in data set [20] it was 1%. In addition, the minimal inhibitory concentration (MIC) in [4], in data set [7], in [12], in data set [13] and in data set [21] was 50 µg/mL (≈ 158 µM) in each case. Also, the zone of inhibition at 100 µg/mL is 14 mm in data set [6]; 8 mm in data set [9]; 8 mm in data set [14]; 15 mm in [18]; 15 mm in data set [23]. For the same molecule, the inhibition at 10 µM in data set [10] turned out to be 0%; in data set [11], 6%.

Take `C[C@@H]1C[C@H]2[C@@H]3CCC4=CC(=O)C=C[C@]4(C)[C@@]3(F)[C@@H](O)C[C@]2(C)[C@@]1(O)C(=O)CO` [DEXAMETHASONE]: the results for the inhibition at 1 µM in data set [24] and in data set [25] were 73% and 84%, respectively. Besides, the Activity in [26] turned out to be 0%.

Take `CN1CC[C@H](c2c(O)cc(O)c3c(=O)cc(-c4ccccc4Cl)oc23)[C@H](O)C1` [ALVOCIDIB]: the Activity stood at 71% in data set [27]; 75% in data set [28]; 68% in [29]; 68% in data set [30]; 84% in data set [31].

`COc1ccc(C(=O)/C=C/C=C(\Cl)c2ccc(OC)cc2)cc1`: the zone of inhibition at 50 µg/mL is 12 mm in data set [1], 12 mm in data set [16] and 17 mm in data set [22]. Besides, the Activity came to 28% in [3]; 0% in data set [5]; 38% in [8]; 16% in [15]; 19% in data set [17]; 16% in data set [20]. In addition, the MIC in data set [4], in data set [7], in data set [12], in data set [13] and in data set [21] was 50 µg/mL (≈ 152 µM) throughout. For the same molecule, the zone of inhibition at 100 µg/mL in data set [6] turned out to be 14 mm; in [9], 11 mm; in data set [14], 14 mm; in [18], 14 mm; in data set [23] it was 15 mm. The inhibition at 10 µM in data set [10] turned out to be 2%; in data set [11], 11%.
